What was measured:
[1] = target: T1, Adenosine receptor A3 (Homo sapiens) (UniProt P0DMS8); experiment: Displacement of [125I]ABMECA from human adenosine A3 receptor expressed in CHO cell membranes at 1 uM
T1 sequence (whole entry): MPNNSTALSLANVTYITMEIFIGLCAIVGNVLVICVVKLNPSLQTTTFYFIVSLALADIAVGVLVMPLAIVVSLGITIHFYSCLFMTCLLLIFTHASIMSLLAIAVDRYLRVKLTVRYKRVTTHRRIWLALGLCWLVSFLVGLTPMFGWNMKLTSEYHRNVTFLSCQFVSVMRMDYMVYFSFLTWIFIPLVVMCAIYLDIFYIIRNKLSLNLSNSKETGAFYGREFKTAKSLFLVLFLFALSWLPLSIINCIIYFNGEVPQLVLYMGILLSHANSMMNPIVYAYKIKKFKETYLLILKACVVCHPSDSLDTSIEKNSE
Method in brief: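 Competition at hA3 CHO membranes (50 µg protein) against 0.5 nM [¹²⁵I]AB-MECA, Tris HCl/MgCl₂/EDTA buffer pH 7.4, 120 min at 4 °C; nonspecific binding with 1 µM AB-MECA; test compound at 1 µM; % inhibition of binding.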

[2] = target: T2, Adenosine receptor A1 (Homo sapiens) (UniProt P30542); experiment: Displacement of [3H]DPCPX from human adenosine A1 receptor expressed in CHO cell membranes at 1 uM
T2 sequence (whole entry): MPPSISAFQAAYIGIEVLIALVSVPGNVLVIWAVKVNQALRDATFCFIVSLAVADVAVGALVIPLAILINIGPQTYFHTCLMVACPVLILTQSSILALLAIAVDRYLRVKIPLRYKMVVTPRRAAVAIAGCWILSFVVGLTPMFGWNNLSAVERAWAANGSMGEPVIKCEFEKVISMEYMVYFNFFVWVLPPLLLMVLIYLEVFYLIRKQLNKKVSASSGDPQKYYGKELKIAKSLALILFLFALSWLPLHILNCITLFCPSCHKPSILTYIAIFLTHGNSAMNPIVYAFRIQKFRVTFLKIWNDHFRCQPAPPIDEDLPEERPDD
Method in brief: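 hA1 CHO membranes (50 µg protein) with 1 nM [³H]DPCPX in 50 mM Tris HCl pH 7.4, 120 min at 25 °C; nonspecific binding with 10 µM CHA; glass-fiber filtration, scintillation counting; % inhibition at 1 µM test compound.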

[3] = target: Adenosine receptor A2a (Homo sapiens) (UniProt P29274); experiment: Displacement of [3H]ZM-241385 from human adenosine A2A receptor expressed in CHO cell membranes at 1 uM
Chain of Adenosine receptor A2a (Homo sapiens) (P29274 whole entry): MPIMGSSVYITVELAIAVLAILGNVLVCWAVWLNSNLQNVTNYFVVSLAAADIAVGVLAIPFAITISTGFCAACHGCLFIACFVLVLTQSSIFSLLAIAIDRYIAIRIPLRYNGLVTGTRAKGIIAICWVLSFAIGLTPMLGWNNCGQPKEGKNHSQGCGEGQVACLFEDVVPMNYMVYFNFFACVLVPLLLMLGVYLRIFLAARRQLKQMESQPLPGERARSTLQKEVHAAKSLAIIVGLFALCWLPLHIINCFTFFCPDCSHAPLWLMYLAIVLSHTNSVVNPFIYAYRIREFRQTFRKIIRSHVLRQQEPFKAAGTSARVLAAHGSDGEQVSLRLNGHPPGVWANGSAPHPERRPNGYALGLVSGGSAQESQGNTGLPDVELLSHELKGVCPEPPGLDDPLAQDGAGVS
Method in brief: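 Binding of 1 nM [³H]ZM-241385 to hA2A CHO membranes (50 µg protein) in 50 mM Tris HCl, 10 mM MgCl₂, pH 7.4, 60 min at 4 °C; nonspecific binding with 1 µM ZM-241385; filtration and counting; % inhibition at 1 µM test compound.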

[4] = target: T3, Adenosine receptor A2b (Homo sapiens) (UniProt P29275); experiment: Antagonist activity at human adenosine A2B receptor expressed in CHO cells assessed as inhibition of NECA-stimulated cAMP levels at 1 uM; format: functional, cell-based
T3 sequence (whole entry): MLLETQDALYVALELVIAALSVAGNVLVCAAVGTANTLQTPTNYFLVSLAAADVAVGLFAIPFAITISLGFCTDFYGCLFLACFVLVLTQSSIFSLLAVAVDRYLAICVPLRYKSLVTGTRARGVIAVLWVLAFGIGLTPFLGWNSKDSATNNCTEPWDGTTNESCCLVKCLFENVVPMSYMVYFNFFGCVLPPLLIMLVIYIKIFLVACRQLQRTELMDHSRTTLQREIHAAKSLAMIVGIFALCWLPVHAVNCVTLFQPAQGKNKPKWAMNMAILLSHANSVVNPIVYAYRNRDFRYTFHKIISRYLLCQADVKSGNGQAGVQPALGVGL
Method in brief: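 Stably transfected hA2B CHO cells, 1 × 10⁶ cells/assay, preincubated 10 min at 37 °C, pH 7.4, with adenosine deaminase 2 IU/ml and Ro 20-1724 as phosphodiesterase inhibitor. Stimulated by 200 nM NECA; test compound at 1 µM. Stopped with cold 6% TCA; cAMP measured by [³H]cAMP competition protein binding with beef adrenal binding protein. Reported as % inhibition.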

Adenosine receptor A3 [5] = target: T4, Adenosine receptor A3 (Homo sapiens, UniProt P0DMS8); experiment: Activity at human adenosine A3 receptor expressed in CHO cells assessed as antagonism of Cl-IB-MECA-inhibited cAMP production; format: functional, cell-based
T4 sequence (P0DMS8 whole entry): T1 sequence (whole entry)
Method in brief: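 CHO cells stably expressing hA3, washed, trypsinized, 1 × 10⁶ cells/assay, preincubated 10 min at 37 °C in buffered salt–glucose medium (pH 7.4) with adenosine deaminase 2 IU/ml and Ro 20-1724. Forskolin 1 µM plus Cl-IB-MECA 100 nM. Stopped with cold 6% TCA, ether-extracted, cAMP by [³H]cAMP competition protein binding. IC50 from sigmoid nonlinear regression; means ± SEM of four experiments.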

Adenosine receptor A3 [6] = target: T4, Adenosine receptor A3; experiment: Displacement of [125I]ABMECA from human adenosine A3 receptor expressed in CHO cell membranes
Method in brief: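 hA3 CHO membranes, 50 µg protein, with 0.5 nM [¹²⁵I]AB-MECA in 50 mM Tris HCl, 10 mM MgCl₂, 1 mM EDTA, pH 7.4. At least 6–8 ligand concentrations, 120 min at 4 °C. Nonspecific binding with 1 µM AB-MECA. Filtration, counting. Ki via Cheng–Prusoff from IC50; means ± SEM of four assays, each in duplicate.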

| SMILES | Activity [1] [%] | Activity [2] [%] | Activity [3] [%] | inhibition [4] [%] | IC50 (Adenosine receptor A3 [5]) [µM] | Ki (Adenosine receptor A3 [6]) [µM] |
| --- | --- | --- | --- | --- | --- | --- |
| COc1ccc(NC(=O)c2ccnc(N(C(=O)c3ccccc3)C(=O)c3ccccc3)n2)cc1 | 14 | 5 | 1 | 3 | – | – |
| CC(=O)Nc1nc(C(=O)Nc2ccccc2)c2ccccc2n1 | – | 25 | 7 | 5 | 0.14 | 0.0253 |
| O=C(Nc1ccccc1)c1nc(=O)[nH]c2ccccc12 | – | 22 | 1 | 4 | – | – |
| COc1ccc(NC(=O)c2cc(=O)[nH]c3ccccc23)cc1 | 26 | 4 | 1 | 3 | – | – |
| Cc1ccc(NC(=O)c2[nH]c(=O)nc3ccccc23)cc1 | – | – | – | – | – | 0.0267 |
| Cc1ccc(NC(=O)c2nc(N)nc3ccccc23)cc1 | – | 3 | 5 | 4 | – | 0.0983 |
| Nc1nc(C(=O)Nc2ccccc2)c2ccccc2n1 | – | 40 | 17 | 5 | – | 0.35 |
| COc1ccc(NC(=O)c2nc(=O)[nH]c3ccccc23)cc1 | – | 4 | 1 | 9 | – | – |
| O=C(Nc1ccccc1)c1cc(=O)[nH]c2ccccc12 | 38 | 1 | 1 | 2 | – | – |
| Nc1nc(C(=O)Nc2ccc(Br)cc2)c2ccccc2n1 | – | 1 | 1 | 2 | – | 0.55 |
| COc1ccc(NC(=O)c2cc(N)nc3ccccc23)cc1 | 1 | 2 | 3 | 3 | – | – |
| Cc1ccc(NC(=O)c2nc(=O)[nH]c3ccccc23)cc1 | – | 21 | 2 | 2 | – | – |
| COc1ccc(NC(=O)c2ccnc(NC(=O)c3ccccc3)n2)cc1 | 22 | 6 | 6 | 2 | – | – |
| O=C(Nc1ccc(Br)cc1)c1[nH]c(=O)nc2ccccc12 | – | – | – | – | – | 0.0272 |
| Nc1cc(C(=O)Nc2ccccc2)c2ccccc2n1 | 6 | 1 | 2 | 5 | – | – |
| COc1ccc(NC(=O)c2nc(N)nc3ccccc23)cc1 | – | 8 | 6 | 23 | – | 0.0875 |
| O=C(Nc1ccccc1)c1[nH]c(=O)nc2ccccc12 | – | – | – | – | 0.238 | 0.05 |
| COc1ccc(NC(=O)c2ccnc(N)n2)cc1 | 15 | 3 | 6 | 3 | – | – |
| O=C(Nc1ccc(Br)cc1)c1nc(=O)[nH]c2ccccc12 | – | 3 | 1 | 2 | – | – |
| COc1ccc(NC(=O)c2[nH]c(=O)nc3ccccc23)cc1 | – | – | – | – | 0.125 | 0.0195 |
| Nc1nc(C(=O)NC2CCCCC2)c2ccccc2n1 | 21 | 2 | 3 | 1 | – | – |
| O=C(Nc1nc(C(=O)Nc2ccccc2)c2ccccc2n1)c1ccccc1 | – | 7 | 10 | 3 | – | 0.182 |

— ChEMBL document CHEMBL1138345, “Scouting human A3 adenosine receptor antagonist binding mode using a molecular simplification approach: from triazoloquinoxaline to a pyrimidine skeleton as a key study” (J Med Chem, 2007)
